Experimental data collected from several papers.
ADAM17: Disintegrin and metalloproteinase domain-containing protein 17 (ADAM17, Homo sapiens, UniProt P78536)
MAPKAPK2: MAP kinase-activated protein kinase 2 (MAPKAPK2, Homo sapiens, UniProt P49137)

SMILES | target | assay | setting | inhibition [%]
C[C@H](C(=O)N[C@H]1COc2ccccc2[C@@H]1S(C)(=O)=O)c1ccc(F)cc1 | Vasopressin V1b receptor (AVPR1B, Homo sapiens, UniProt P47901) | cell-free assay | 10 µM | 26
CCN(CC)CCCC[C@H](NC(=O)[C@H](CC(C)C)NC(=O)[C@H](C)NC(=O)[C@H](Cc1ccccc1)NC(=O)c1ccc(C(C)(C)C)cc1)C(=O)N[C@@H](CO)C(=O)OC | Vasopressin V1a receptor (AVPR1A, Homo sapiens, UniProt P37288) | ligand displacement, radioligand | 10 µM | 85
N=C(N)c1ccc2cc(OC(=O)c3ccc(N=C(N)N)cc3)ccc2c1 | ADAM17 | enzyme activity, inhibitor | 10 µM | 5
Cn1cc(-c2cc(F)cc(N3CCn4c(cc5c4CCCC5)C3=O)c2CO)cc(Nc2ccc(N3CCN(C4COC4)CC3)cn2)c1=O | Phosphatidylinositol 4,5-bisphosphate 3-kinase catalytic subunit alpha isoform (PIK3CA, Homo sapiens, UniProt P42336) | enzyme activity, inhibitor | 0.1 µM | -7
C#Cc1n[nH]c2c(-c3cn([C@@H](C)c4ccccc4)c(=O)[nH]c3=O)cc(F)cc12 | MAPKAPK2 | enzyme activity, inhibitor | 0.1 µM | 11.6
O=C(Nc1cccnn1)N1CCN([C@@H]2CCOc3cc(C(F)(F)F)ccc32)CC1 | Motilin receptor (MLNR, Homo sapiens, UniProt O43193) | cell-free assay | 20 µM | -3
CC(C)C[C@H](CC(=O)NO)C(=O)N[C@H](C(=O)N[C@@H](C)C(=O)NCCN)C(C)(C)C | ADAM17 | enzyme activity, inhibitor | 0.1 µM | 0
C#Cc1n[nH]c2c(-c3cn([C@@H](C)c4ccccn4)c(=O)[nH]c3=O)cc(F)cc12 | MAPKAPK2 | enzyme activity, inhibitor | 0.1 µM | 11.8
COc1cc(Nc2ncc(F)c(Nc3ccc4c(n3)NC(=O)C(C)(C)O4)n2)cc(OC)c1OC | Mitogen-activated protein kinase kinase kinase 12 (MAP3K12, Homo sapiens, UniProt Q12852) | binding, competition with immobilised ligand | 10 µM | 32
c1ccc(C(NCCNC(c2ccccc2)c2ccccc2)c2ccccc2)cc1 | Gamma-aminobutyric acid type B receptor subunit 1 (GABBR1, Homo sapiens, UniProt Q9UBS5) | cell-free assay | 10 µM | -14
COc1c2c(cc3c1OCO3)CC[N+](C)=C2.[Cl-] | Glycogen synthase kinase-3 beta (GSK3B, Homo sapiens, UniProt P49841) | enzyme activity, inhibitor, ADP detection | 100 µM | 9.2
